Screens from PubChem BioAssay.
An excerpt weighted towards active compounds, which were near 2.3% of everything screened.
DNMT1 block – DNMT1 (human) enzyme inhibition; P26358; DNMT1 molecular beacon, Hinp1I cleavage, fluorescence; inhibition (reported as % activation of signal), % at 10 µM; 360,000 tested, 0.83% active; in the data active = inhibition above about 50%
Rpn11 inh – blocks the human proteasome subunit Rpn11; inhibition, % at 20 µM; O00487; human 26S proteasome, Ub4-pepOG fluorescence polarization; 20S core pre-blocked with epoxomicin; 360,000 tested, 0.59% active;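 active = inhibition at 20 µM, scaled to each plate's controls, above about 33%, limit read from the data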
SUMO1-SIM PPI – alters human SUMO1 binding to SIM partners; SUMO1 binding to a labelled peptide, TR-FRET, 1 h; 360,000 tested, 0.33% active; inhibition, % at 20 µM; P63165; in the data active = inhibition above about 37%
STEP block – blocks human striatal-enriched tyrosine phosphatase; P54829; recombinant STEP, OMFP fluorogenic substrate, fluorescence; inhibition, % at 20 µM; 360,000 tested, 0.25% active; AID 588621;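 active = inhibition at 20 µM, scaled per plate between control wells, above about 37%, limit read from the data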;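 also: 0% = DMSO with enzyme and substrate and 100% = substrate only without enzyme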
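medium = Bis-Tris buffer pH 6.0, 2.5 mM DTT, 0.005% Tween 20 | test system = STEP (striatal-enriched tyrosine phosphatase) enzyme, cell-free | measure = normalized % inhibition | compound dosing = 20 µM, 1% DMSO | also added = 25 µM OMFP | schedule = reaction 20 min, ambient temperature | measured by = fluorescence read at 480 nm ex / 540 nm em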
LMPTP inh – blocks human LMPTP phosphatase; recombinant LMPTP-A, OMFP fluorogenic substrate, fluorescence intensity; inhibition, % at 20 µM; 360,000 tested, 0.22% active; AID 651560;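 active = compounds that cut the enzyme signal by at least half of the control window in the single-dose screen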;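 also: plate controls were DMSO wells with enzyme plus substrate for no effect and substrate without enzyme for full effect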
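Test system – LMPTP-A enzyme · Amount – LMPTP-A at 0.625 nM final in the reaction · Buffer or medium – Bis-Tris pH 6.0, DTT, detergent · Reagent – OMFP 400 µM · Doses – single 20 µM dose · Schedule – reaction 50 min, room temperature, dark · Detection – fluorescence intensity of OMFP turnover product · Evaluation – percent inhibition versus substrate-only and uninhibited controls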
Scp-1 inhibitor – Scp-1 (human) phosphatase inhibition | Q9GZU7 | Recombinant Scp1, phosphopeptide, malachite green phosphate absorbance | inhibition, % at 20 µM | 340,000 tested, 0.88% active;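 active = inhibition above about 50% at 20 µM, limit read from the data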;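 also: plate controls were DMSO wells with enzyme for no effect and wells lacking enzyme for full effect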
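Times: enzyme reaction 45 min at room temperature, colour 5 min, stabilisation 30 min. Material: SCP-1 catalytic fragment, aa 76-261. Medium: Acidic Tris acetate buffer with magnesium and detergent. Signal: colorimetric free-phosphate detection, absorbance 630 nm. Read-out basis: % inhibition of SCP-1 phosphate liberation. Reagent: Phosphorylated 17-residue peptide substrate.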
Scp-1 conf – Scp-1 (human) inhibition, single-dose confirmed. shares compounds with Scp-1 inhibitor. recombinant SCP-1 catalytic domain, phosphate release, malachite green absorbance. inhibition, % at 20 µM. 2,500 tested, 61% active. AID 540281;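 also: plate controls were DMSO with enzyme for no effect and buffer wells lacking enzyme for full effect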
MG interference – counter-screen for Scp-1 inhibitors: colorimetric interference | shares compounds with Scp-1 inhibitor | Colorimetric interference counterscreen, malachite green absorbance 630 nm | apparent inhibition (interference), % at 20 µM | 2,500 tested, under 10 active | AID 540313;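 also: compounds added after enzyme reaction finished so only phosphate colour detection is probed; plate controls were DMSO wells with completed Scp-1 reaction for no effect and substrate wells lacking enzyme for full effect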
Scp1 DSF – binds human Scp-1, shifting its melting temperature. shares compounds with Scp-1 inhibitor. Recombinant SCP1, Sypro Orange thermal shift Tm. thermal shift relative to vanadate control, % at 40 µM. 1,500 tested, 25% active. AID 540329;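 active = substances whose mean melting-temperature shift, as a percentage of the reference inhibitor's shift, reaches about 5.3%, limit read from the data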;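 also: 0% = Tm of DMSO wells and 100% = Tm with sodium orthovanadate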
* hit, by the source's call; x = no result shown.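 The calls were made as follows, unless noted: active = inhibition of at least 30% at 20 µM; inactive = the rest.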

SMILES	DNMT1 block	Rpn11 inh	SUMO1-SIM PPI	STEP block	LMPTP inh	Scp-1 inhibitor	Scp-1 conf	MG interference	Scp1 DSF
Oc1ccc(/C=N/n2c(-c3ccccc3)n[nH]c2=S)cc1Br	3.4	4.3	2.2	-4.4	-4.1	-2.8	x	x	x
CC[n+]1c(/C=C/Nc2ccccc2)sc2ccccc21	6.8	2.4	-13.5	1.2	-1.6	109.2*	13.6	-13.4	x
CN(Cc1cnc2nc(N)nc(N)c2n1)c1ccc(C(=O)NC(CCC(=O)O)C(=O)O)cc1C(F)(F)F (configuration not stated)	8.9	-10.0	12.5	3.8	24.9	50.1*	3.3	-7.9	x
Cc1ccc(OCC(=O)NNC(=O)c2ccc(NC(=O)C3CC3)cc2)c(C)c1	-0.4	3.2	0.5	0.0	-1.8	-7.6	x	x	x
O=C(O)CN1C(=O)/C(=C\c2cc(Br)ccc2OCc2ccc(F)cc2)SC1=S	24.3	3.1	8.0	6.2	3.8	8.4	x	x	x
CN(C)c1ccc(CC(=O)N2CCCC(c3cc(C(=O)Nc4ccc5c(c4)OCO5)no3)C2)cc1 (configuration not stated)	-8.8	7.4	11.7	2.1	6.5	x	x	x	x
COc1ccc(/C=C/C(=O)Nc2cc(=O)n(C)c(=O)n2C)cc1	5.6	3.9	-22.6	2.1	-1.7	-2.7	x	x	x
Cc1ccccc1NC(=O)C(=O)NNC(=O)COc1ccc2ccccc2c1	5.2	9.4	7.4	23.4	4.4	51.6*	69.2*	-4.0	-15.9
COC(=O)C1=C(C)N(c2ccc(C)c(C)c2)/C(=C/c2ccco2)C1=O	28.4	21.5	-13.6	2.0	3.2	58.9*	19.9	-9.0	x
N#C/C(=C\c1c(N2CCOCC2)nc2ccccn2c1=O)S(=O)(=O)c1ccccc1	4.3	-2.6	-10.9	3.1	0.5	53.8*	-2.7	-5.7	x
CN(C(=O)c1nn(C)c2c1CS(=O)(=O)c1ccccc1-2)c1cccc(Cl)c1	-2.1	-18.3	1.0	-1.3	-1.1	-6.2	x	x	x
Cc1ccc(S(=O)(=O)N2CCOCC2)cc1C(=O)OCC(=O)NC1CC1	-1.9	1.7	4.8	2.7	-0.2	2.8	x	x	x
O=C(Nc1ccccc1F)N1CCc2ccccc2C1	-0.6	-0.7	-4.2	-0.6	0.1	-2.0	x	x	x
CC(C)(C)c1ccc2c(c1)OC(C(=O)N/N=C/c1ccc([N+](=O)[O-])o1)CO2 (configuration not stated)	1.1	-6.0	-16.9	11.0	4.6	107.5*	64.2*	-12.6	4.1
COC(=O)[C@H](CC(C)C)NC(=O)NCCC1=CCCCC1	4.5	9.6	10.9	-0.2	-0.3	85.1*	-11.1	-11.2	x
Cc1[nH]c2ccccc2c1/C=N/NC(=O)CNC(=O)c1ccc2c(c1)OCCO2	-3.0	-6.5	4.0	0.0	0.6	66.1*	-3.8	-3.0	x
Cn1cnc2c(=O)sc3ccccc3c21	-0.4	5.1	1.2	-3.9	-0.4	-9.8	x	x	x
CCOc1ccc(NC(=O)CN2CCC(n3cnc4cc(F)ccc43)CC2)cc1	-1.0	-3.5	-2.3	1.7	-1.8	-4.2	x	x	x
O=[N+]([O-])c1cc2c(c3cccnc13)COCO2	22.7	-25.6	-21.0	-0.1	12.9	61.6*	52.2*	-10.4	-2.1
O=C(N/N=C/c1ccc([N+](=O)[O-])o1)c1cn(-c2ccccc2)nc1-c1ccccc1	32.4	23.3	6.4	-1.0	1.2	-3.1	x	x	x
CCNC(=O)C1(C)CCN1Cc1cc(-c2ccccc2)n(C)n1 (configuration not stated)	-10.0	1.8	0.9	-0.8	-1.7	x	x	x	x
COc1ccc(C2CC(=O)c3cc(OC)c(OC)cc32)cc1OC (configuration not stated)	0.2	-2.6	-0.7	-1.8	-0.8	-5.1	x	x	x
Cn1cccc/c1=N\c1cccc[n+]1C	2.8	2.6	4.7	-2.2	0.6	106.6*	3.5	-12.8	x
COc1cccc(/C=N/NC(=O)CC2C(=O)NN=C2C)c1OC (configuration not stated)	3.4	-2.7	1.6	0.0	-1.1	3.2	x	x	x
CC1=NN(c2nc(-c3ccc(C)cc3)cs2)C(=O)C1N=Nc1ccccc1O (configuration not stated)	14.7	-1.1	19.7	1.6	2.0	58.0*	70.9*	-17.5	7.4*
SMILES	DNMT1 block	Rpn11 inh	SUMO1-SIM PPI	STEP block	LMPTP inh	Scp-1 inhibitor	Scp-1 conf	MG interference	Scp1 DSF
NN=C(c1cccc([N+](=O)[O-])c1)c1cccc([N+](=O)[O-])c1	-0.9	-4.1	-7.6	0.7	-0.9	0.1	x	x	x
O=[N+]([O-])c1ccc2nc(-c3ccccc3)n(OCc3ccc(Cl)cc3)c2c1	13.9	-9.8	1.5	5.7	3.7	58.8*	51.0*	-5.2	6.2*
CN(C)C(=O)c1ccc(OCC(F)(F)F)nc1	2.8	-2.2	-1.2	-1.8	-0.8	79.2*	-9.3	-14.7	x
CCCCNc1ccc(C(CC(N)=O)NC(=O)Cc2ccc(Br)cc2)cc1[N+](=O)[O-] (configuration not stated)	21.0	35.0	-9.8	0.5	0.5	-1.3	x	x	x
CCCCn1c(N)c(N(CCOC)C(=O)c2cc(-c3ccco3)nc3ccccc23)c(=O)[nH]c1=O	42.8	-20.8	7.1	4.3	9.3	58.2*	67.0*	-2.4	1.8
CC(C)c1ccc(OC(=O)c2cccc(S(=O)(=O)N3CCN(C)CC3)c2)cc1	-0.8	7.9	3.1	-1.9	-2.3	95.6*	86.2*	-8.2	-27.0
COc1nnc(-c2ccc(C(=O)N3C[C@@H]4C[C@H](C3)c3cccc(=O)n3C4)cc2)c2ccccc12	2.8	2.6	-1.0	-2.9	3.9	3.6	x	x	x
O=C(CCCn1nnnc1CN1CCOCC1)N1CCN(c2ccccc2F)CC1	-0.1	-7.6	6.2	-1.0	0.1	-4.2	x	x	x
O=C(N/N=C/c1ccc(OC(=O)c2cccs2)cc1)c1ccc(F)cc1	28.0	-8.4	-3.5	14.1	28.2	69.6*	64.2*	-15.1	-28.8
CC(=O)Oc1ccc(/C=C(\NC(=O)c2ccco2)C(=O)NCc2ccccc2)cc1	-0.7	6.7	-5.6	-0.8	-0.5	53.5*	-6.2	-5.7	x
